OX1R antag-1 – blocks the human orexin 1 receptor. O43613. OX1R-expressing cells, FRET antagonist read-out. inhibition, % at 6.6 µM. actives 1.8% (n = 330,000). AID 485270; in the data active = inhibition mostly above about 38%, no sharp cut-off; inactive = mostly below about 40%;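 also: 0% = agonist challenge alone and 100% = reference antagonist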
TAAR1 antagonist – human TAAR1 antagonism | CHO RD-HGA16 TAAR1, Fluo-8 calcium fluorescence, antagonist | actives 1.5% (n = 360,000) | inhibition, % at 3 µM;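 active = inhibition above a per-plate cutoff, the mean inhibition of test compounds on that plate plus 3 SD, cut at about 49% in these data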;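 also: 0% = DMSO plus EC80 beta-PEA response and 100% = DMSO alone without agonist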
Target sequence (Q96RJ0 whole entry, looked up): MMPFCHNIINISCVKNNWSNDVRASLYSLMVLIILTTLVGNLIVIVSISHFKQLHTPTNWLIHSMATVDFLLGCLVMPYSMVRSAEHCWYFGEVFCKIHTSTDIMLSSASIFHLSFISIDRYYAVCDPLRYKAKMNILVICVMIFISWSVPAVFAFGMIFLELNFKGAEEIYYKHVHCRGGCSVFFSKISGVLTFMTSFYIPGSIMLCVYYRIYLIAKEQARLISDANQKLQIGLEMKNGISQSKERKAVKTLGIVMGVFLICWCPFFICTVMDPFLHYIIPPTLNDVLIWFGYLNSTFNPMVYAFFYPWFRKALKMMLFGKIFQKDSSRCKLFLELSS
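Test system – hTAAR1-expressing CHO RD-HGA16 cells, Gα16-coupled · Reagent – β-PEA at EC80 concentration, post-compound challenge · Compound dosing – 3 µM, single point · Timing – 140 s kinetic read after compound, 140 s after agonist · Detection – Fluo-8 intracellular calcium dye fluorescence, real-time kinetic reads · Control set – DMSO and EC80 PEA controls · Repeats – n of 1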
GPR7 antag – blocks human GPR7 receptor signaling; AID 1861; inhibition, % at 4.4 µM; GPR7-expressing cells, fluorescence antagonist assay; P48145; actives 1.1% (n = 290,000); in the data active = inhibition above about 16%, passing the limit was not always enough;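 also: cells stimulated with the agonist NPW; 0% = agonist with vehicle and 100% = vehicle without agonist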
Target sequence (P48145 whole entry, looked up): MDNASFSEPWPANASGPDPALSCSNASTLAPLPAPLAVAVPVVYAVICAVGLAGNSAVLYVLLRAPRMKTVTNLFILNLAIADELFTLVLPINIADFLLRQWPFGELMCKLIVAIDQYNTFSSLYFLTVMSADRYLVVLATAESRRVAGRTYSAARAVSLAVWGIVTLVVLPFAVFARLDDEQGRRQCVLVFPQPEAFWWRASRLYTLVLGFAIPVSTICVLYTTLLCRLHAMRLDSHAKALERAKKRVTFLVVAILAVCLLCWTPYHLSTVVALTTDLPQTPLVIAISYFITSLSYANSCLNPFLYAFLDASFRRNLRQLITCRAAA
CHO parental Ca – counter-screen for OX1R antagonists: effect in parental CHO cells; parental CHO-K1, ATP-induced calcium, Fluo-8 fluorescence; inhibition, % at 5.6 µM; actives 0.63% (n = 330,000); AID 463079;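 active = inhibition above that plate's mean sample inhibition plus 3 SD, cut at about 26% in these data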;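 also: 0% = ATP-challenged DMSO wells and 100% = DMSO wells without ATP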
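Assay system – parental CHO cells · Reagent – ATP stimulus · Detection – intracellular calcium via Fluo-8 no-wash fluorescent dye · Evaluation – percent inhibition of ATP-evoked calcium rise, normalized to controls · Controls – ATP wells versus no-ATP DMSO wells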
OX1R antag-2 – blocks the human orexin 1 receptor | O43613 | CHO/OX1R cells, Fluo-8 calcium fluorescence, orexin A | actives 0.43% (n = 330,000) | AID 434989 | inhibition, % at 5 µM;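 active = inhibition above its plate's threshold, mean inhibition of all tested compounds on the plate plus 3 SD, cut at about 37% in these data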;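 also: 0% = orexin A challenge wells and 100% = SB-334867-A antagonist wells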
TAAR1 ag – human TAAR1 agonism; Q96RJ0; CHO RD-HGA16 TAAR1, Fluo-8 calcium fluorescence; vehicle wells 0%, saturating PEA agonist 100%; activation, % at 3 µM; actives 0.99% (n = 360,000); AID 624467;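 active = activation above the mean activation of all test compounds in the run plus 3 SD, cut at about 38% in these data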
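Benchmarks: low control DMSO, high control PEA (EC100); System: CHO RD-HGA16 cells carrying human TAAR1 plus Gα16; Detection: Fluo-8 fluorescence, 5 s baseline then 140 s kinetic read; Schedule: 17-24 h plating, Fluo-8 75 min 37 °C, 30 min RT; Read-out basis: % activation from peak over basal fluorescence ratio, DMSO-to-PEA scaled.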
Active calls of the source: *; . = not tested or not shown. Shown are actives, neighbours in structure and some others; about 4.6% of the full set was active somewhere.

SMILES | OX1R antag-1 | TAAR1 antagonist | GPR7 antag | CHO parental Ca | OX1R antag-2 | TAAR1 ag
O=C(O)Cn1cc(/C=c2/sc3nc4ccccc4n3c2=O)c2ccccc21 | 59* | 8 | 16 | -12 | 19 | 5
COc1nc(OC)nc(N2CCC(NC(=O)C(Cc3cccc(OC)c3OC)NC(C)=O)CC2)n1 (stereo not drawn) | -4 | -28 | -14 | 3 | 0 | -1
C[C@H](NC(=O)c1nc[nH]c1C(=O)OCc1ccccc1)c1ccccc1 | -3 | 27 | . | -20 | -11 | 28
Cc1ccnc(NS(=O)(=O)c2cccc3nsnc23)c1 | 127* | -19 | 8 | -9 | 4 | 3
Cc1ccc(C(=O)N2CCOCC2)c(F)c1F | -4 | 14 | -1 | -3 | 0 | 3
COc1ccc(CCN(C)C(=S)NC(=O)c2ccc(F)cc2Cl)cc1OC | 6 | -3 | 3 | -19 | -19 | 1
CCCCOc1ccc(-c2nnn(CC(=O)Nc3ncc(CC(=O)OCC)s3)n2)cc1 | 23 | 21 | 7 | -10 | -15 | 42*
CCCCn1c(N)c(N(CCOC)C(=O)CN2c3ccccc3CC2C)c(=O)[nH]c1=O (stereo not drawn) | 6 | 0 | -4 | 1 | -13 | 3
CN(C)CCCN(C(=O)COc1ccc(Cl)cc1)c1nc2ccc(F)cc2s1 | 8 | 5 | 0 | -2 | -19 | 41*
Nc1ccc(Nc2ccc([N+](=O)[O-])cc2[N+](=O)[O-])cc1 | 36 | 16 | -2 | 0 | -15 | 0
CCOC(=O)CC(NC(=O)Cn1nnc(-c2ccccc2Cl)n1)c1ccc(OC)cc1 (stereo not drawn) | 10 | -3 | 20* | -18 | -10 | 46*
COc1ccc(Br)cc1C(=O)Nc1cccc(NC(=O)c2ccco2)c1 | 44* | 31 | -16 | -9 | -11 | 11
O=C(CNC(=O)c1ccco1)OCC(=O)c1ccc([N+](=O)[O-])cc1 | 41* | -2 | -9 | -7 | -10 | -2
C=CCSc1nnc(NC(=O)CCN2C(=O)C3CC=CCC3C2=O)s1 (stereo not drawn) | 5 | -2 | . | -18 | -23 | 18
Cc1cccc(OCC(=O)Nc2nc3ccc([N+](=O)[O-])cc3s2)c1C | 14 | 13 | -5 | 5 | 2 | 3
Cc1cc(NC(=O)CCC(=O)N(Cc2ccco2)C(C(=O)NC2CCCCC2)c2ccccc2)no1 (stereo not drawn) | 53* | 11 | -4 | -21 | -18 | 5
COc1ccc(OCC2CN(C3CCCC3)S(=O)(=O)CCO2)cc1 (stereo not drawn) | . | 11 | . | . | . | 0
O=C(NC(=S)N1CCN(c2ccccn2)CC1)c1ccco1 | 6 | -7 | -2 | 2 | -6 | 6
O=C(N/N=C/c1cccs1)c1cc(-c2ccc(Cl)s2)[nH]n1 | 59* | 11 | -10 | -4 | 9 | 5
O=C(OCn1ncc(Cl)c(Cl)c1=O)c1cccc(C(F)(F)F)c1 | 6 | . | 16 | 81* | 52* | .
CC(NC(=O)COC(=O)c1ccc([N+](=O)[O-])o1)c1ccccc1 (stereo not drawn) | 33 | -20 | . | -7 | -16 | 5
O=S(=O)(/N=S1\CC=CCN1S(=O)(=O)c1ccccc1)c1ccccc1 (stereo not drawn) | . | -8 | . | . | . | 67*
COc1cc(OC)cc(C(=O)Nc2nc(CC(=O)NCc3ccc(F)cc3)cs2)c1 | 22 | 50* | . | -22 | -10 | 8
Cn1c(=O)c2c(ncn2CC(=O)OCCCC(=O)c2ccc(Br)cc2)n(C)c1=O | 18 | -10 | . | 35* | 38 | 4
O=C(COC(=O)c1cc([N+](=O)[O-])ccc1N1CCOCC1)NCc1ccccc1 | . | -9 | . | . | . | 1
SMILES | OX1R antag-1 | TAAR1 antagonist | GPR7 antag | CHO parental Ca | OX1R antag-2 | TAAR1 ag
CCc1nc2ccc(C(=O)N3CCNC(=O)C3)cn2c1N(C)CCC(C)C | . | -31 | . | . | . | 2
CCOc1cc(/C=N/Nc2ncnc(Cl)c2N)ccc1O | 54 | -3 | -5 | -3 | 17 | 0
CC(OC(=O)c1cccc(-n2cnnn2)c1)C(=O)Nc1ccc(F)c(F)c1F (stereo not drawn) | . | -21 | . | . | . | 0
O=C(NCC(c1cccs1)N1CCOCC1)c1ccccc1NS(=O)(=O)c1ccc(Cl)c([N+](=O)[O-])c1 (stereo not drawn) | 45* | -6 | -1 | -4 | -6 | 9
O=C1Nc2ccccc2S/C1=C/c1cccs1 | 61* | -17 | -12 | -8 | -5 | -2
COc1cc(/C=C2\SC(=S)NC2=O)ccc1OS(=O)(=O)c1ccccc1 | 80* | . | -6 | 11 | 10 | .
COC(=O)c1cn[nH]c1NC(=S)Nc1ccc(Cl)c(Cl)c1 | 20 | 10 | 5 | 13 | 12 | 13
O=C(COC(=O)CN1CCSC1=O)Nc1ccc(F)cc1Cl | 1 | -7 | . | 1 | 6 | 1
NC(=O)COC(=O)CNC(=O)c1cc(Cl)cc([N+](=O)[O-])c1 | 53* | 21 | -2 | 1 | -15 | 6
COCCCN(C(=O)c1cc(Cl)nc2ccccc12)c1c(N)n(Cc2ccccc2)c(=O)[nH]c1=O | . | -21 | . | . | . | 1
CCc1nnc(N/N=C/c2c(C)[nH]c3ccccc23)n1N | 68* | -10 | -10 | 12 | 3 | 1
COc1ccc(N(CC(=O)N/N=C/c2ccc3c(c2)OCO3)S(=O)(=O)c2ccccc2)cc1 | 5 | . | 1 | -5 | 4 | .
Cc1ccc(-c2cnc(C(O)c3ccc(Cl)cc3C)[nH]2)cc1 (stereo not drawn) | . | -9 | . | . | . | 1
Cc1cc(C(=O)NC2CCCc3c2cnn3-c2cccc(C)c2C)no1 (stereo not drawn) | 23 | 14 | -4 | 7 | -5 | 1
Cc1ccc(S(=O)(=O)N2CCN(C(=O)NCc3ccc(C(=O)O)cc3)CC2)cc1 | 9 | -5 | -9 | 3 | -14 | 1
COc1cccc(N)c1 | . | 5 | . | . | . | 2
N#Cc1cnn2c(C(F)(F)F)cc(-c3ccccc3)nc12 | 16 | 0 | -13 | 54* | -15 | 0
O=C(NCc1nnc(SCC(=O)N2CCCc3ccccc32)n1-c1ccccc1)c1cccc2ccccc12 | 13 | 50* | 1 | -25 | -12 | 10
CCN(CC)c1ccc(S(=O)(=O)N2CCOCC2)cc1NC(=O)COC(=O)/C=C/c1ccco1 | . | 54* | . | . | . | 10
COc1ccc(CCN(Cc2ccccn2)C(=S)Nc2ccccc2Cl)cc1OC | 41* | -39 | 18 | -8 | -7 | 0
O=C(O)C1CCCCN1S(=O)(=O)c1cccc2nsnc12 (stereo not drawn) | 23 | . | -10 | 2 | -6 | .

Screening results as filed in PubChem BioAssay.
